Test results taken from ChEMBL document CHEMBL1151705, “Novel azalides derived from 16-membered macrolides. Part II: Isolation of the linear 9-formylcarboxylic acid and its sequential macrocyclization with an amino alcohol or an azidoamine” (2008).
Values after ≈ are worked out from the molar mass of the structure shown.

Key:
Type in all cases: functional
Streptococcus pyogenes [1] = assay: Antimicrobial activity against Streptococcus pyogenes 2 constitutively expressing ermB after 20 hrs by agar dilution method
Outline: (§1)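 Streptococci, H. influenzae and M. catarrhalis were precultured on blood agar plates. Suspensions of about 10⁶ CFU/ml were inoculated onto sensitivity disk agar supplemented with 5% horse blood and incubated at 37 °C for 20 h. MIC was read as the lowest drug concentration with no visible growth.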

Streptococcus pyogenes [2] = assay: Antimicrobial activity against drug-susceptible Streptococcus pyogenes 1 after 20 hrs by agar dilution method; settings: Streptococcus pyogenes, 20 h; read-out: MIC; outline: as §1
Haemophilus influenzae [3] = assay: Antimicrobial activity against drug-susceptible Haemophilus influenzae 3 after 20 hrs by agar dilution method; settings: Haemophilus influenzae, 20 h; read-out: MIC; outline: as §1
Streptococcus pneumoniae [4] = assay: Antimicrobial activity against drug-susceptible Streptococcus pneumoniae DP1 Type1 after 20 hrs by agar dilution method; settings: Streptococcus pneumoniae, 20 h; read-out: MIC; outline: as §1
Streptococcus pneumoniae [5] = assay: Antimicrobial activity against Streptococcus pneumoniae 8 expressing inducible ermB after 20 hrs by agar dilution method; settings: Streptococcus pneumoniae, 20 h; read-out: MIC; outline: as §1
Staphylococcus aureus [6] = assay: Antimicrobial activity against drug-susceptible Staphylococcus aureus 3 after 20 hrs by agar dilution method; settings: Staphylococcus aureus, 20 h; read-out: MIC
Outline: (§2)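 Agar dilution MIC. S. aureus seed culture was grown in sensitivity test broth. Cell suspension (about 10⁶ CFU/ml) was inoculated onto sensitivity disk agar with 5% horse blood and incubated at 37 °C for 20 h. MIC was the lowest drug concentration that prevented visible growth.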

Streptococcus pneumoniae [7] = assay: Antimicrobial activity against Streptococcus pneumoniae 9 expressing mefA after 20 hrs by agar dilution method; settings: Streptococcus pneumoniae, 20 h; read-out: MIC; outline: as §1
Streptococcus pneumoniae [8] = assay: Antimicrobial activity against Streptococcus pneumoniae 5 constitutively expressing ermB/mefA after 20 hrs by agar dilution method; settings: Streptococcus pneumoniae, 20 h; read-out: MIC; outline: as §1
Staphylococcus aureus [9] = assay: Antimicrobial activity against Staphylococcus aureus 6 expressing inducible ermB after 20 hrs by agar dilution method; outline: as §2
Moraxella catarrhalis [10] = assay: Antimicrobial activity against drug-susceptible Moraxella catarrhalis 1 after 20 hrs by agar dilution method; settings: Moraxella catarrhalis, 20 h; read-out: MIC; outline: as §1
Haemophilus influenzae [11] = assay: Antimicrobial activity against drug-susceptible Haemophilus influenzae 2 after 20 hrs by agar dilution method; settings: Haemophilus influenzae, 20 h; read-out: MIC; outline: as §1
Haemophilus influenzae [12] = assay: Antimicrobial activity against drug-susceptible Haemophilus influenzae 1 after 20 hrs by agar dilution method; settings: Haemophilus influenzae, 20 h; read-out: MIC; outline: as §1
Streptococcus pneumoniae [13] = assay: Antimicrobial activity against drug-susceptible Streptococcus pneumoniae 2 after 20 hrs by agar dilution method; settings: Streptococcus pneumoniae, 20 h; read-out: MIC; outline: as §1
Staphylococcus aureus [14] = assay: Antimicrobial activity against Staphylococcus aureus 5 expressing inducible ermB after 20 hrs by agar dilution method; settings: Staphylococcus aureus, 20 h; read-out: MIC; outline: as §2
Streptococcus pneumoniae [15] = assay: Antimicrobial activity against Streptococcus pneumoniae 10 expressing mefA after 20 hrs by agar dilution method; settings: Streptococcus pneumoniae, 20 h; read-out: MIC; outline: as §1
Streptococcus pyogenes [16] = assay: Antimicrobial activity against Streptococcus pyogenes 3 expressing mefA after 20 hrs by agar dilution method; settings: Streptococcus pyogenes, 20 h; read-out: MIC; outline: as §1
Moraxella catarrhalis [17] = assay: Antimicrobial activity against drug-susceptible Moraxella catarrhalis 2 after 20 hrs by agar dilution method; settings: Moraxella catarrhalis, 20 h; read-out: MIC; outline: as §1
Staphylococcus aureus [18] = assay: Antimicrobial activity against Staphylococcus aureus 4 constitutively expressing ermA after 20 hrs by agar dilution method; outline: as §2
Streptococcus pneumoniae [19] = assay: Antimicrobial activity against Streptococcus pneumoniae 7 expressing inducible ermB after 20 hrs by agar dilution method; settings: Streptococcus pneumoniae, 20 h; read-out: MIC; outline: as §1
Staphylococcus aureus [20] = assay: Antimicrobial activity against drug-susceptible Staphylococcus aureus 2 after 20 hrs by agar dilution method; settings: Staphylococcus aureus, 20 h; read-out: MIC; outline: as §2
Streptococcus pneumoniae [21] = assay: Antimicrobial activity against Streptococcus pneumoniae 6 constitutively expressing ermB after 20 hrs by agar dilution method; settings: Streptococcus pneumoniae, 20 h; read-out: MIC; outline: as §1
Staphylococcus aureus [22] = assay: Antimicrobial activity against drug-susceptible Staphylococcus aureus 209P JC-1 after 20 hrs by agar dilution method; settings: Staphylococcus aureus, 209P, 20 h; read-out: MIC; outline: as §2
Haemophilus influenzae [23] = assay: Antimicrobial activity against drug-susceptible Haemophilus influenzae 4 after 20 hrs by agar dilution method; settings: Haemophilus influenzae, 20 h; read-out: MIC; outline: as §1

MIC (Streptococcus pyogenes [1]) [µg/mL]	MIC (Streptococcus pyogenes [2]) [µg/mL]	MIC (Haemophilus influenzae [3]) [µg/mL]	MIC (Streptococcus pneumoniae [4]) [µg/mL]	MIC (Streptococcus pneumoniae [5]) [µg/mL]	MIC (Staphylococcus aureus [6]) [µg/mL]	MIC (Streptococcus pneumoniae [7]) [µg/mL]	MIC (Streptococcus pneumoniae [8]) [µg/mL]	MIC (Staphylococcus aureus [9]) [µg/mL]	MIC (Moraxella catarrhalis [10]) [µg/mL]	MIC (Haemophilus influenzae [11]) [µg/mL]	MIC (Haemophilus influenzae [12]) [µg/mL]	MIC (Streptococcus pneumoniae [13]) [µg/mL]	MIC (Staphylococcus aureus [14]) [µg/mL]	MIC (Streptococcus pneumoniae [15]) [µg/mL]	MIC (Streptococcus pyogenes [16]) [µg/mL]	MIC (Moraxella catarrhalis [17]) [µg/mL]	MIC (Staphylococcus aureus [18]) [µg/mL]	MIC (Streptococcus pneumoniae [19]) [µg/mL]	MIC (Staphylococcus aureus [20]) [µg/mL]	Compound	further results
> 128	0.06 (≈ 0.059 µM)	8 (≈ 7.87 µM)	0.06 (≈ 0.059 µM)	8 (≈ 7.87 µM)	0.25 (≈ 0.246 µM)	0.13 (≈ 0.128 µM)	> 128	0.25 (≈ 0.246 µM)	0.25 (≈ 0.246 µM)	1 (≈ 0.984 µM)	16 (≈ 15.7 µM)	0.06 (≈ 0.059 µM)	0.13 (≈ 0.128 µM)	0.13 (≈ 0.128 µM)	0.13 (≈ 0.128 µM)	0.25 (≈ 0.246 µM)	> 128	4 (≈ 3.94 µM)	0.5 (≈ 0.492 µM)	CCOC(=O)[C@H]1[C@H](C)O[C@@H](O[C@H]2[C@H](N(C)C)[C@@H](O)[C@H](O[C@H]3[C@@H](CC=O)C[C@@H](C)[C@@H](O)CN(CCCc4ccnc5ccccc45)CC[C@@H](C)OC(=O)C[C@@H](OC(=O)CC)[C@@H]3OC)O[C@@H]2C)C[C@@]1(C)OC(C)=O	MIC (Streptococcus pneumoniae [21]): > 128 µg/mL; MIC (Staphylococcus aureus [22]): 0.13 µg/mL (≈ 0.128 µM); MIC (Haemophilus influenzae [23]): 8 µg/mL (≈ 7.87 µM)
> 128	0.25 (≈ 0.245 µM)	16 (≈ 15.7 µM)	0.25 (≈ 0.245 µM)	> 128	0.5 (≈ 0.49 µM)	0.5 (≈ 0.49 µM)	> 128	1 (≈ 0.979 µM)	0.25 (≈ 0.245 µM)	2 (≈ 1.96 µM)	> 128	0.25 (≈ 0.245 µM)	0.5 (≈ 0.49 µM)	0.25 (≈ 0.245 µM)	0.5 (≈ 0.49 µM)	0.5 (≈ 0.49 µM)	> 128	> 128	1 (≈ 0.979 µM)	CCOC(=O)[C@H]1[C@H](C)O[C@@H](O[C@H]2[C@H](N(C)C)[C@@H](O)[C@H](O[C@H]3[C@@H](CC=O)C[C@@H](C)[C@@H](OC(C)=O)CN(CCCCc4ccccc4)CC[C@@H](C)OC(=O)C[C@@H](OC(=O)CC)[C@@H]3OC)O[C@@H]2C)C[C@@]1(C)OC(C)=O	MIC (Streptococcus pneumoniae [21]): > 128 µg/mL; MIC (Staphylococcus aureus [22]): 0.5 µg/mL (≈ 0.49 µM); MIC (Haemophilus influenzae [23]): 16 µg/mL (≈ 15.7 µM)
> 128	0.13 (≈ 0.135 µM)	2 (≈ 2.07 µM)	0.13 (≈ 0.135 µM)	16 (≈ 16.6 µM)	0.25 (≈ 0.259 µM)	0.25 (≈ 0.259 µM)	> 128	0.5 (≈ 0.519 µM)	0.13 (≈ 0.135 µM)	0.5 (≈ 0.519 µM)	8 (≈ 8.3 µM)	0.25 (≈ 0.259 µM)	0.25 (≈ 0.259 µM)	0.25 (≈ 0.259 µM)	0.5 (≈ 0.519 µM)	0.25 (≈ 0.259 µM)	> 128	16 (≈ 16.6 µM)	1 (≈ 1.04 µM)	CCOC(=O)[C@H]1[C@H](C)O[C@@H](O[C@H]2[C@H](N(C)C)[C@@H](O)[C@H](O[C@H]3[C@@H](CC=O)C[C@@H](C)[C@@H](O)CN(CCCCc4ccccc4)CCCNC(=O)C[C@@H](OC(=O)CC)[C@@H]3OC)O[C@@H]2C)C[C@@]1(C)OC(C)=O	MIC (Streptococcus pneumoniae [21]): > 128 µg/mL; MIC (Staphylococcus aureus [22]): 0.25 µg/mL (≈ 0.259 µM); MIC (Haemophilus influenzae [23]): 4 µg/mL (≈ 4.15 µM)
64 (≈ 64.4 µM)	0.13 (≈ 0.131 µM)	8 (≈ 8.05 µM)	0.06 (≈ 0.0604 µM)	1 (≈ 1.01 µM)	0.25 (≈ 0.252 µM)	0.13 (≈ 0.131 µM)	> 128	0.5 (≈ 0.503 µM)	0.25 (≈ 0.252 µM)	0.5 (≈ 0.503 µM)	32 (≈ 32.2 µM)	0.06 (≈ 0.0604 µM)	0.25 (≈ 0.252 µM)	0.06 (≈ 0.0604 µM)	0.25 (≈ 0.252 µM)	0.5 (≈ 0.503 µM)	> 128	1 (≈ 1.01 µM)	1 (≈ 1.01 µM)	CCOC(=O)[C@H]1[C@H](C)O[C@@H](O[C@H]2[C@H](N(C)C)[C@@H](O)[C@H](O[C@H]3[C@@H](CC=O)C[C@@H](C)[C@@H](O)CN(CCCCc4ccccc4)CCC[C@@H](C)OC(=O)C[C@@H](OC(=O)CC)[C@@H]3OC)O[C@@H]2C)C[C@@]1(C)OC(C)=O	MIC (Streptococcus pneumoniae [21]): 64 µg/mL (≈ 64.4 µM); MIC (Staphylococcus aureus [22]): 0.25 µg/mL (≈ 0.252 µM); MIC (Haemophilus influenzae [23]): 16 µg/mL (≈ 16.1 µM)
